{"source": "paper PMC7114156", "about": "(Antiviral Research, 2009)", "key": {"SV40 strain Pa-57": {"tested_on": "SV40 strain Pa-57", "test": "SV40 assay: SV40 replication in Vero cells, viral DNA by qPCR", "type": "cell-based", "conditions": "ratio proportional to viral DNA per cell", "how_it_was_run": "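Vero cells at 2 × 10^4 cells/well were allowed to adhere for 4 h. They were infected with SV40 strain Pa-57 at MOI 0.1 for 2 h. Inoculum was removed and test compound added at 100 to 0.003 μM for 3 days. SV40 DNA was read by qPCR, and growth by MTS in parallel on uninfected cells. The SV40 DNA/MTS ratio was expressed as % of untreated control.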"}, "HSV-1": {"tested_on": "HSV-1", "test": "HSV-1 infection in Vero cells", "type": "cell-based"}, "HPV-31": {"tested_on": "HPV-31", "test": "HPV DNA by qPCR in CIN612 cells", "type": "cell-based"}, "human keratinocyte (HKC)": {"tested_on": "human keratinocyte (HKC)", "test": "Growth of uninfected human keratinocytes", "type": "cell-based", "conditions": "4 days", "how_it_was_run": "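W12-20850 cells were seeded at 7.5 × 10^3 cells/well into 96-well plates containing test compound, 100 to 0.001 μM. Plates were held 4 days at 37 °C, 5% CO2. Growth was read by MTS (A490), and HPV16 DNA was then measured from the same cells. Uninfected human keratinocytes were run in parallel and read by MTS.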"}, "SiHa": {"tested_on": "SiHa", "test": "Growth of SiHa", "type": "cell-based, human", "conditions": "72 h", "how_it_was_run": "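Cell lines carrying integrated viral genomes were plated in 96-well plates in medium with test compound. Growth was read by ATP luminescence (CellTiter-Glo) for HEK293 and WI38 VA13, and by MTS reduction (A490 after 2 h at 37 °C) for Namalwa, W12 20861, SiHa, Caski and HeLa. K and Imax came from a fit to a modified Hill equation.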"}, "[1]": {"test": "Growth of resting PBMC, MTS", "type": "cell-based", "conditions": "human, resting PBMCs"}, "[2]": {"test": "Bone marrow toxicity assay, erythroid progenitors", "type": "cell-based", "conditions": "human, erythroid bone marrow progenitor cells"}, "[3]": {"test": "Bone marrow toxicity assay, granulocyte/macrophage progenitors", "type": "cell-based", "conditions": "human, granulocyte/macrophage bone marrow progenitor cells"}, "W12 cells": {"tested_on": "W12 cells", "test": "mRNA measurement by RT-qPCR in W12 cells", "type": "cell-based, human", "conditions": "W12 cells", "how_it_was_run": "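RNA was taken 0, 24 and 48 h after adding test compound; W12 cells were grown in 75 cm² flasks and washed in chilled PBS. 546 Pathway Set genes were run in quadruplicate by RT-qPCR: 10 μl reactions, primers 900 nM, probes 100 nM final. Ct was normalised to GAPDH, with dCt = Ct(control) − Ct(treated) and a two-sided t-test. Fold change was F = 2^dCt where p ≤ 0.05.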"}, "[4]": {"conditions": "10 nM, 24 h, not significantly different from 1"}}, "note": "Marks after values point to notes of the source that are not given here."}
{"smiles": "O=C(N[C@@H]1CCCc2c1[nH]c1ccc(Cl)cc21)c1ccccn1", "note": "[GSK983, N-[(1R)-6-Chloro-2,3,4,9-tetrahydro-1H-carbazol-1-yl]-2-pyridinecarboxamide]", "values": [{"measurement": "Imax for reduction of the ratio SV40 DNA / MTS activity of Vero cells", "setting": "SV40 strain Pa-57", "value": "79 ± 2", "unit": "%"}, {"measurement": "K for reduction of the ratio SV40 DNA / MTS activity of Vero cells", "setting": "SV40 strain Pa-57", "value": "12 ± 2", "unit": "nM"}, {"measurement": "Susceptibility of HSV-1", "setting": "HSV-1; at concentrations below 1 μM", "value": "not susceptible"}, {"measurement": "Inhibition of HSV-1 infection in Vero cells", "setting": "HSV-1; concentration range 1 nM to 100 μM", "value": "50% inhibition in the micromolar range"}, {"measurement": "Imax, HPV DNA, qPCR", "setting": "HPV-31; CIN612, HPV type 31", "value": "86 ± 1", "unit": "%"}, {"measurement": "Selectivity index", "setting": "HPV-31; HPV DNA qPCR in CIN612 vs HKC", "value": "16,600 ± 5,000"}, {"measurement": "EC50", "setting": "HPV-31; read-out: K, HPV DNA, qPCR", "value": "0.0024 ± 0.0001", "unit": "µM"}, {"measurement": "Imax, Growth, MTS", "setting": "human keratinocyte (HKC)", "value": "∼100%"}, {"measurement": "K, Growth, MTS", "setting": "human keratinocyte (HKC)", "value": "40,000 ± 11,800 nM"}, {"measurement": "Imax, Growth, MTS", "setting": "SiHa; HPV16 integrated", "value": "39 ± 1.6", "unit": "%"}, {"measurement": "EC50", "setting": "SiHa; Homo sapiens, read-out: K, Growth, MTS", "value": "0.037 ± 0.006", "unit": "µM"}, {"measurement": "CC50 at 72 h", "setting": "[1]", "value": 520, "unit": "µM"}, {"measurement": "CC50", "setting": "[2]", "value": "> 10", "unit": "µM"}, {"measurement": "CC50", "setting": "[3]", "value": 160, "unit": "µM"}, {"measurement": "Expression of IFI6, IFI44 and IRF9", "setting": "W12 cells", "value": "strongly induced"}, {"measurement": "Fold increase due to GSK983, CPT1B mRNA", "setting": "W12 cells; 10 nM, 24 h", "value": 2.2, "unit": "fold"}, {"measurement": "Fold increase due to GSK983, IFI16 mRNA", "setting": "W12 cells; 10 nM, 24 h", "value": 5.2, "unit": "fold"}, {"measurement": "Fold increase due to GSK983, IFI44 mRNA", "setting": "W12 cells; 10 nM, 24 h", "value": 2.9, "unit": "fold"}, {"measurement": "Fold increase due to GSK983, IFIT1 mRNA", "setting": "W12 cells; 10 nM, 24 h", "value": 2.6, "unit": "fold"}, {"measurement": "Fold increase due to GSK983, ISG15 mRNA", "setting": "W12 cells; 10 nM, 24 h", "value": 2.5, "unit": "fold"}, {"measurement": "Fold increase due to GSK983, OAS2 mRNA", "setting": "W12 cells; 10 nM, 24 h", "value": 2.1, "unit": "fold"}, {"measurement": "Fold increase due to GSK983, OASL mRNA", "setting": "W12 cells; 10 nM, 24 h", "value": 1.8, "unit": "fold"}, {"measurement": "Fold increase due to GSK983, TNFSF10 mRNA", "setting": "W12 cells; 10 nM, 24 h", "value": 3.7, "unit": "fold"}, {"measurement": "Fold increase due to GSK983, CCL5 mRNA", "setting": "W12 cells; [4]", "value": "7.9 ^b fold"}, {"measurement": "Fold increase due to GSK983, COL10A1 mRNA", "setting": "W12 cells; [4]", "value": "0.8 ^b fold"}, {"measurement": "Fold increase due to GSK983, CSF2 mRNA", "setting": "W12 cells; [4]", "value": "1.5 ^b fold"}, {"measurement": "Fold increase due to GSK983, DCN mRNA", "setting": "W12 cells; [4]", "value": "1.5 ^b fold"}, {"measurement": "Fold increase due to GSK983, DMPK mRNA", "setting": "W12 cells; [4]", "value": "0.9 ^b fold"}, {"measurement": "Fold increase due to GSK983, ERN2 mRNA", "setting": "W12 cells; [4]", "value": "0.7 ^b fold"}, {"measurement": "Fold increase due to GSK983, FMOD mRNA", "setting": "W12 cells; [4]", "value": "1.0 ^b fold"}, {"measurement": "Fold increase due to GSK983, IFI6 mRNA", "setting": "W12 cells; [4]", "value": "1.1 ^b fold"}, {"measurement": "Fold increase due to GSK983, IL6 mRNA", "setting": "W12 cells; [4]", "value": "2.5 ^b fold"}, {"measurement": "Fold increase due to GSK983, IL8 mRNA", "setting": "W12 cells; [4]", "value": "1.8 ^b fold"}, {"measurement": "Fold increase due to GSK983, IRF9 mRNA", "setting": "W12 cells; [4]", "value": "1.0 ^b fold"}, {"measurement": "Fold increase due to GSK983, LIFR mRNA", "setting": "W12 cells; [4]", "value": "2.1 ^b fold"}, {"measurement": "Fold increase due to GSK983, LRP1 mRNA", "setting": "W12 cells; [4]", "value": "1.2 ^b fold"}, {"measurement": "Fold increase due to GSK983, NR1H3 mRNA", "setting": "W12 cells; [4]", "value": "0.6 ^b fold"}, {"measurement": "Fold increase due to GSK983, OAS1 mRNA", "setting": "W12 cells; [4]", "value": "1.1 ^b fold"}, {"measurement": "Fold increase due to GSK983, SNAP25 mRNA", "setting": "W12 cells; [4]", "value": "1.2 ^b fold"}, {"measurement": "Fold increase due to GSK983, TLR5 mRNA", "setting": "W12 cells; [4]", "value": "1.9 ^b fold"}, {"measurement": "Fold increase due to GSK983, CCL5 mRNA", "setting": "W12 cells; 10 nM, 48 h", "value": 41.5, "unit": "fold"}, {"measurement": "Fold increase due to GSK983, CEL mRNA", "setting": "W12 cells; 10 nM, 48 h", "value": 14.1, "unit": "fold"}, {"measurement": "Fold increase due to GSK983, COL10A1 mRNA", "setting": "W12 cells; 10 nM, 48 h", "value": 2.0, "unit": "fold"}, {"measurement": "Fold increase due to GSK983, CPT1B mRNA", "setting": "W12 cells; 10 nM, 48 h", "value": 2.2, "unit": "fold"}, {"measurement": "Fold increase due to GSK983, CSF2 mRNA", "setting": "W12 cells; 10 nM, 48 h", "value": 1.7, "unit": "fold"}, {"measurement": "Fold increase due to GSK983, DCN mRNA", "setting": "W12 cells; 10 nM, 48 h", "value": 2.1, "unit": "fold"}, {"measurement": "Fold increase due to GSK983, DMPK mRNA", "setting": "W12 cells; 10 nM, 48 h", "value": 2.1, "unit": "fold"}, {"measurement": "Fold increase due to GSK983, ERN2 mRNA", "setting": "W12 cells; 10 nM, 48 h", "value": 2.6, "unit": "fold"}, {"measurement": "Fold increase due to GSK983, FMOD mRNA", "setting": "W12 cells; 10 nM, 48 h", "value": 1.5, "unit": "fold"}, {"measurement": "Fold increase due to GSK983, IFI6 mRNA", "setting": "W12 cells; 10 nM, 48 h", "value": 2.2, "unit": "fold"}, {"measurement": "Fold increase due to GSK983, IFI16 mRNA", "setting": "W12 cells; 10 nM, 48 h", "value": 1.6, "unit": "fold"}, {"measurement": "Fold increase due to GSK983, IFI44 mRNA", "setting": "W12 cells; 10 nM, 48 h", "value": 2.7, "unit": "fold"}, {"measurement": "Fold increase due to GSK983, IFIT1 mRNA", "setting": "W12 cells; 10 nM, 48 h", "value": 2.0, "unit": "fold"}, {"measurement": "Fold increase due to GSK983, IL6 mRNA", "setting": "W12 cells; 10 nM, 48 h", "value": 1.8, "unit": "fold"}, {"measurement": "Fold increase due to GSK983, IL8 mRNA", "setting": "W12 cells; 10 nM, 48 h", "value": 1.4, "unit": "fold"}, {"measurement": "Fold increase due to GSK983, IRF3 mRNA", "setting": "W12 cells; 10 nM, 48 h", "value": 1.3, "unit": "fold"}, {"measurement": "Fold increase due to GSK983, ISG15 mRNA", "setting": "W12 cells; 10 nM, 48 h", "value": 3.0, "unit": "fold"}, {"measurement": "Fold increase due to GSK983, LIFR mRNA", "setting": "W12 cells; 10 nM, 48 h", "value": 1.5, "unit": "fold"}, {"measurement": "Fold increase due to GSK983, LRP1 mRNA", "setting": "W12 cells; 10 nM, 48 h", "value": 3.5, "unit": "fold"}, {"measurement": "Fold increase due to GSK983, NR1H3 mRNA", "setting": "W12 cells; 10 nM, 48 h", "value": 1.8, "unit": "fold"}]}
